Test [1] has as its target T1, Leishmania Ddi1 (Leishmania major, UniProt I7HUG0).
T1 sequence (I7HUG0 148-390): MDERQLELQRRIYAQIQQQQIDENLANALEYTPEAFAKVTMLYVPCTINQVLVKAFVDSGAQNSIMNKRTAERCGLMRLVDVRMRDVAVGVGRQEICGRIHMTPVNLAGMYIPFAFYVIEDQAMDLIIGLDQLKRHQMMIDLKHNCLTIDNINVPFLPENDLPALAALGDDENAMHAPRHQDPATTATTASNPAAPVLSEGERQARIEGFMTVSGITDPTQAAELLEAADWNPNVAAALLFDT
Put plainly: Proteinase inhibitor assay. The class given is cell-based, L. major. The settings on record: for inhibition at 25 µM: read-out: Y16141 Leishmania, Inhibition at 25 μM (%).

Test [2] deals with wild-type S. cerevisiae BY4742. Put plainly: Proteinase inhibitor assay. The class given is cell-based. The conditions noted are these: Saccharomyces cerevisiae, read-out: BY4742, inhibition at 25 μM (%). The essentials:
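Wild-type BY4742 colony precultured overnight at 30°C in selective minimal medium, then shaken 48 h at 30°C to A600 ~2 with or without 25 μM inhibitor. Cells pelleted by centrifugation. Supernatant protein measured by RC DC assay with BSA standard and expressed as mg secreted per mg dry weight of pellet dried at 100°C. n=6.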

Test [3] has as its target T2, human Ddi1 (Homo sapiens, UniProt Q8WTU0).
T2 sequence (Q8WTU0 1-396): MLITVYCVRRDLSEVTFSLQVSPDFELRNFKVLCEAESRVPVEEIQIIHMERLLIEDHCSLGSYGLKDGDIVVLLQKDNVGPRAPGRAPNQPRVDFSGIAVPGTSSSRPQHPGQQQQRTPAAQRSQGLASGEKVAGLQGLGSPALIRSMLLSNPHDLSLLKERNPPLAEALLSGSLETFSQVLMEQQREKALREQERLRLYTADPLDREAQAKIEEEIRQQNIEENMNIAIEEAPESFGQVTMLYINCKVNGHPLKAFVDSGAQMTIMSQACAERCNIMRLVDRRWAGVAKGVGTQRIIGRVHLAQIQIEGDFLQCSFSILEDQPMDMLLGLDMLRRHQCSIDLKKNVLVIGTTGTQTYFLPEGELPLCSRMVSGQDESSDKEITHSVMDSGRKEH
Put plainly: Proteinase inhibitor assay. The class given is cell-based. The settings on record: for inhibition at 25 µM: read-out: Y16141 human, Inhibition at 25 μM (%). The essentials: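 Yeast DDI1-knockout Y16141 (BY4742 derivative) carrying the human Ddi1 ortholog in pVTL260, grown in selective minimal medium. Cultures shaken 48 h at 30°C to A600 ~2 with or without inhibitor (25 μM, or titrated). Supernatant protein measured against a BSA standard and expressed per mg dried-pellet weight. IC50 from a 4-parameter logistic fit. Means ± se, n=6.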

Test [4] deals with T3, S. cerevisiae Ddi1 (Saccharomyces cerevisiae, UniProt P40087).
T3 sequence (P40087 1-428): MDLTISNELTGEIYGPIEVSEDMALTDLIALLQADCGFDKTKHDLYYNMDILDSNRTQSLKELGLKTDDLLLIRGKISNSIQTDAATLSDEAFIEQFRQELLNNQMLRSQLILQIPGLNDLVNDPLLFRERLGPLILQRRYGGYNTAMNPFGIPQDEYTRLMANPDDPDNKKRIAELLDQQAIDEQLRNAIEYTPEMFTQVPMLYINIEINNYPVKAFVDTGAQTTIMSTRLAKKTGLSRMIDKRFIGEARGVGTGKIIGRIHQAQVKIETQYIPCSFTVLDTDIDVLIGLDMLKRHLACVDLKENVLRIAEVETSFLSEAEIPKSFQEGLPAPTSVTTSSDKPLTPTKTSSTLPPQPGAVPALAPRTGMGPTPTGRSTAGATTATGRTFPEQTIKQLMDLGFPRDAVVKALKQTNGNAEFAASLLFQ
The test can be described thus: Proteinase inhibitor assay. The class given is cell-based. The conditions noted are these: for inhibition at 25 µM: read-out: Y16141 Ddi1, Inhibition at 25 μM (%). The essentials:
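S. cerevisiae Ddi1 was expressed from pVTL260 in DDI1-knockout Y16141, transformed by lithium acetate. Colony precultured overnight at 30°C in selective minimal medium, then shaken 48 h at 30°C to A600 ~2 with or without inhibitor (25 μM, or a titration).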

Test [5] relates to L. amazonensis. The conditions noted are these: read-out: IC50, inhibition of cellular growth and multiplication with L. amazonensis; parasites in culture; cited from earlier work.
The subject of test [6] is L. major. The conditions noted are these: read-out: IC50, growth inhibition in L. major; parasites in culture; cited from earlier work.
The test system of test [7] is Y16141 cells expressing human ortholog of Ddi1. The test can be described thus: Yeast cell morphology, Y16141 with human Ddi1 construct. The class given is cell-based, S. cerevisiae. The conditions noted are these: 25 μM inhibitor; yeast transformed to express the human ortholog of Ddi1. The essentials: (§1)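 DDI1-knockout Y16141 carried pVTL260, either alone or encoding full-length Ddi1 orthologs, introduced by lithium acetate transformation. Grown 24 h at 30°C in selective minimal medium with or without 25 μM inhibitor. Morphology examined by phase-contrast microscopy at ×100, with images captured digitally. Fraction of cells with greatly enlarged morphology was recorded.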

The test system of test [8] is L. infantum. The conditions noted are these: cited from earlier work.
For test [9], the system named is Y16141 cells transformed with pVTL260 plasmid. The test can be described thus: Yeast cell morphology, knockout yeast transformed with plasmid alone. The conditions noted are these: 25 μM inhibitor. The class given is cell-based, S. cerevisiae. The essentials:
as §1

The subject of test [10] is Leishmania donovani. The settings on record: cited from earlier work.
In test [11] the test system is Y16141 cells expressing L. major Ddi1 ortholog. The test can be described thus: Yeast cell morphology, Y16141 with Leishmania Ddi1 construct. The class given is cell-based, S. cerevisiae. The conditions noted are these: 25 μM inhibitor, 24 h. The method in brief: as §1
The subject of test [12] is Y16141 cells expressing Saccharomyces Ddi1. The test can be described thus: Yeast cell morphology, Y16141 with Saccharomyces Ddi1 construct. The class given is cell-based, S. cerevisiae. The conditions noted are these: 25 μM inhibitor, 24 h. The essentials:
as §1

By inhibition is commonly meant the share of the control response that was lost under treatment. By IC50 is commonly meant the point on the concentration scale where inhibition reaches its midpoint.

Consider `CC(C)c1nc(CN(C)C(=O)N[C@H](C(=O)N[C@@H](Cc2ccccc2)C[C@H](O)[C@H](Cc2ccccc2)NC(=O)OCc2cncs2)C(C)C)cs1` [Ritonavir], for which the inhibition at 25 µM came to 22% in test [1], 1% in test [2], 3% in [3] and 0% in [4].

`CCC[C@@]1(CCc2ccccc2)CC(O)=C([C@H](CC)c2cccc(NS(=O)(=O)c3ccc(C(F)(F)F)cn3)c2)C(=O)O1` [Tipranavir]: the 50% inhibitory concentration (IC50) in test [1] was 2.9 ± 0.2 µM; in [3], 1.5 ± 0.2 µM. The inhibition at 25 µM in test [1] was determined as 97%; in test [2], 58%; in test [3], 90%; in test [4], 86%.

In the case of `Cc1cccc(C)c1OCC(=O)N[C@@H](Cc1ccccc1)[C@@H](O)C[C@H](Cc1ccccc1)NC(=O)[C@H](C(C)C)N1CCCNC1=O` [Lopinavir], the IC50 in [5] is 16 µM; in test [1], 56 ± 4 µM. For the same compound, the inhibition at 25 µM in test [1] was 38%; in [2], 6%; in test [3], 0%; in test [4], 6%.

On to `CC(C)(C)NC(=O)[C@@H]1C[C@@H]2CCCC[C@@H]2CN1C[C@@H](O)[C@H](Cc1ccccc1)NC(=O)[C@H](CC(N)=O)NC(=O)c1ccc2ccccc2n1` [Saquinavir], for which the results for the IC50 in test [1] and in test [6] were 2.8 ± 0.3 µM and 7 µM, respectively. Moreover, the inhibition at 25 µM in [1] amounted to 100%; in test [2], 31%; in test [3] it was 18%; in test [4], 24%.

Take `CC(C)(C)NC(=O)[C@@H]1CN(Cc2cccnc2)CCN1C[C@@H](O)C[C@@H](Cc1ccccc1)C(=O)N[C@H]1c2ccccc2C[C@H]1O` [Indinavir]: the figures for the IC50 in test [1] and in [6] were 3 ± 0.2 µM and 8 µM, respectively. In addition, the inhibition at 25 µM in test [1] amounted to 100%; in test [2] it was 36%; in test [3], 38%; in test [4], 24%.

Regarding `Cc1c(O)cccc1C(=O)N[C@@H](CSc1ccccc1)[C@H](O)CN1C[C@H]2CCCC[C@H]2C[C@H]1C(=O)NC(C)(C)C` [Nelfinavir], the values for the IC50 in [5], in test [1] and in test [3] were 15 µM, 0.44 ± 0.03 µM and 3.4 ± 0.4 µM, respectively. The compound also gave a Hill slope factor in test [1] (Y16141 expressing the L. major Ddi1 ortholog, Eq. 1 fit) of 0.72 ± 0.04. Further, the inhibition at 25 µM in test [1] is 100%; in [2], 50%; in test [3], 97%; in test [4], 40%. Further, the “effect on cell morphology” value in [7] and in test [9] was “no effects” in each case. Moreover, in test [8], the “sensitivity of L. infantum” value was “tens of micromolar range”. Besides, the “sensitivity of Leishmania donovani” value in [10] was “tens of micromolar range”. For the same compound, in test [11], the “cells with greatly enlarged morphologies (% of cells)” value was ~95 % of cells.

As for `CC(C)CN(C[C@@H](O)[C@H](Cc1ccccc1)NC(=O)O[C@H]1CCOC1)S(=O)(=O)c1ccc(N)cc1` [Amprenavir], the values for the IC50 in test [5], in test [1] and in test [4] were 62 µM, 5.7 ± 0.7 µM and 2.8 ± 0.2 µM, respectively. Further, the inhibition at 25 µM came to 100% in test [1], 91% in test [2], 9% in [3] and 95% in test [4]. Besides, the “effect on cell morphology” value in test [7] and in [9] was “no effects” throughout. Besides, the “cells with greatly enlarged morphologies (% of cells)” value in test [12] was ~75 % of cells.

The values are drawn from PMC3739880 (The FASEB Journal, 2011).
